We go through 48 sequences from the EternaBench riboswitch data.

The series concerns MS2 coat protein. As to the kind of experiment: apparent Kd, MS2 coat protein; higher = weaker binding; RNA-MaP array; FMN 200 µM where present. The essentials:
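The apparent Kd comes from binding curves fitted cluster by cluster, filtered, and summarised as a median. Those curves followed SNAP-549-labelled MS2 coat protein from 0.7 or 1.5 nM, doubling to 3 µM, on Illumina sequencing-chip clusters where stalled E. coli RNA polymerase had transcribed the designs, without and then with constant ligand. The buffer was 100 mM Tris-HCl pH 7.5, 80 mM KCl, 4 mM MgCl2, BSA, DTT, yeast tRNA and Tween-20, and green signal was normalised to red-channel RNA signal and control-cluster median Fmax.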

Where [1] appears, read: designed as: OFF switch for flavin mononucleotide, no ligand.
Where [2] appears, read: ligand present: flavin mononucleotide, designed as: OFF switch for flavin mononucleotide.
[3] abbreviates: designed as: ON switch for flavin mononucleotide, no ligand.
[4] abbreviates: ligand present: flavin mononucleotide, designed as: ON switch for flavin mononucleotide.

Usually apparent Kd stands for a dissociation constant that holds for the conditions of the assay. Turning to “UGAACAAUGUAGAAGGCCCACAUUUAUAUGUAGGGAGGAUAUACAUGAGGAUCACCCAUGUAAAGAGCAAGAGGAUUUGACAGA”, the “apparent Kd” value was 9.49 nM under setting [1] and 17.6 nM under setting [2].
As to “UUAUAUAGUGUGAGGAUAUGCUGGUCCUUGGAUCAGCAGAAGGCACAUGAGGAUCACCCAUGUAGUUUAUUAUU”, the “apparent Kd” value was 30.2 nM under setting [1] and 130 nM under setting [2].
As to “AGAUGUGAACAUGAGGAUCACCCAUGUGACUAGGUAUAUUUCAGAAGGCAUUUAUAGAGAUUAUAUGAGGAUAUGAAGUUUUAA”, the “apparent Kd” value is, setting by setting: under setting [3], 12.7 nM; under setting [4], 6.59 nM.
For “AGCUCGGGUGCAGGAUAUCCGCCGGAUCGCAGUGGAGAAGGGCGCCAAGCGAACAUGAGGAUCACCCAUGUAUCGGAGCCGGAC” the same measures were 55.6 nM and 11.1 nM.
In the case of “GACCUAUAGGUAGGAUAUCAUUGCGAUUAGCUAUGAGAAGGACCACAUGAGGAUCACCCAUGUCCUCUAAUUAGCCAUUUGGUC”, the “apparent Kd” value came out at 380 nM under setting [1] and 1040 nM under setting [2].
As for “GUCAGCUCGUGAGGAUAUACAACACUGCUUCGGCAGUCUAUUAAGAUCACAUGAGGAUCACCCAUGUAGAAGGCACGAGCUGAU”, the “apparent Kd” value under setting [1] worked out at 14.9 nM and the “apparent Kd” value under setting [2] was determined as 292 nM.
The like results for “AUCCUGCGAGGAUAUACUUACUUUUUUUCAUUUGGUUGCGAACAUGAGGAUCACCCAUGUAGAAGGUGCAUAAC” were, in that order, 22.9 nM and 24.7 nM.
The like results for “GAUAGGACAGAGAAGGACAUGGCUAGAGAUACUAGCAUAUGAACCUUCACAUGAGGAUCACCCAUGUAGGAUAUCUGUCCUAUC” were, in that order, 3.8 nM and 4.86 nM.
For “GGUCCACAUGAGGAUCACCCAUGUUAGGAUAUCUCGCCCGAGUCGUUAUGGGCCAGGCAGAGAAGGAAUGUGAA” the same measures were 20.4 nM and 18.8 nM.
Take “AAUAUAAGAGCUGGAAAUACUCAAACAUGAGGAUCACCCAUGUAGGAUAUCAGCACGAUAAGUGCUGAGAAGGACAUCCAGCUC”: the “apparent Kd” value reads like this: under setting [1], 15 nM; under setting [2], 15.4 nM.
For “AACUGACAUGAGGAUCACCCAUGUCAGGAUAUGACUUCAAAAUAAAAAUAAAAUGAUGUCAGAAGGGACAUGAA” the same measures were 13.3 nM and 12 nM.
Take “UAAUCUCAGAUAGGAUAUAUAGGAUAACUUAAGACCGAACAUGAGGAUCACCCAUGUGAUUAUUCGUAGAAGGAUCAAUGACCC”: the “apparent Kd” value under setting [3] turned out to be 119 nM and the “apparent Kd” value under setting [4] worked out at 119 nM.
Turning to “UCCAUGUUAGGAUAUUACAUGCAGGCUGUAACACGCCGGUGUAAGAAGGAACAUGAGGAUCACCCAUGUGUCGU”, the “apparent Kd” value reads like this: under setting [1], 68 nM; under setting [2], 137 nM.
The like results for “AUUAAGAAUGAAGGAUAUCUAAGCGUAAACAAAAGAGAAGGUCAAUAGUACAUGAGGAUCACCCAUGUUAGAAUAGAUGGGAUA” were, in that order, 117 nM and 103 nM.
With “GUAGAGUAGUGAGGAUAUACGAGUACGAUAGUACGGCGAUCCAUUAAUACAUGAGGAUCACCCAUGUAGAAGGCACUUCUCUAC”, the “apparent Kd” value runs as follows: under setting [1], 6.6 nM; under setting [2], 84 nM.
For the sequence “CCUCGGUUAGGAUAUGGAUGGUCACCCUGCGGUGUACCGCUCCAGAAGGGACAUGAGGAUCACCCAUGUUACGC”, the “apparent Kd” value is, setting by setting: under setting [1], 106 nM; under setting [2], 338 nM.
“GGUGCGUAUGUGAGGAUAUGCUGGUCCUUGGCUCGGCAGAAGGCACAUGAGGAUCACCCAUGUGGUGUCGUGCC”: the “apparent Kd” value was determined as 16.9 nM under setting [1] and 37.7 nM under setting [2].
Turning to “CGGCUCUCAGGAUAUACCUCGGGUGGCCAACUGUUUCGUUUACAUGAGGAUCACCCAUGUAGAAGGGAGGGCAA”, the “apparent Kd” value turned out to be 49.7 nM under setting [1] and 27 nM under setting [2].
As for “ACAUGAGGAUCACCCAUGUAUAGAUUUGAAUGUUAAGUUACGUAGGAUAUCGUGUUUAGUAUGAUCGAGAAGGACGAUCUGAUA”, the “apparent Kd” value under setting [3] was found to be 25.8 nM and the “apparent Kd” value under setting [4] amounted to 20.8 nM.
On to “ACAUGAUCAGGAUAUACAUGAGGAUCACCCAUGUUUAUCAAAAAAGGGCUUUCUACAUGUAGAAGGGAUCUUGU”, for which the “apparent Kd” value is, setting by setting: under setting [1], 21.8 nM; under setting [2], 39.9 nM.
“ACGCCCUGAGGAUAUCUCAUCCCGCACAUGAGGAUCACCCAUGUUCUCCUCCGGGCUCCGAGAGAAGGCAGGCCCA”: the “apparent Kd” value runs as follows: under setting [1], 54.7 nM; under setting [2], 95.2 nM.
In the case of “UGUAUGGACAGAGGAUAUGCCGAUAGGAUCUACUAUCGAAGAAUCCUCACAUGAGGAUCACCCAUGUAGAAGGCUGUCCAUACU”, the “apparent Kd” value by setting is: under setting [1], 25.3 nM; under setting [2], 150 nM.
The like results for “GCACGGUUUGUAGGAUAUGCAUAGCAUUGCUAUGCAGAAGGACAUGAGGAUCACCCAUGUAUGUAUUCCAUACAUUUCCCGUGC” were, in that order, 5.62 nM and 5.63 nM.
The like results for “UCAUUAGCGGGCGGAUCGGUUGGACAUGAGGAUCACCCAUGUAGAAGGACCGGUGGAUUCCGGCGGUAGGAUAUACAUUUGGUG” were, in that order, 12.7 nM and 19.8 nM.
Consider “GUACUGAAGCUUUGCUUUAGUCGUACAUGAGGAUCACCCAUGUAGGAUAUGGUAGGCUUUGCCUACUAGAAGGAUAGAGUGAUC”, for which the “apparent Kd” value is 89.2 nM under setting [1] and 33.9 nM under setting [2].
“GUAGCAUACCGAGGAUAUUCAGGGCUUAAAUAAACAUGAGGAUCACCCAUGUGGCGAAAGCCUAGGGAGAAGGCGGAAUGCUAC”: the “apparent Kd” value reads like this: under setting [3], 14.6 nM; under setting [4], 13.4 nM.
As to “AAUUUACAGGGAGGAUAUACAUGAGGAUCACCCAUGUAAUCAUAUGAUAUUUUUUUUGUAUGAGUGUAGAAGGCCCAACUACCA”, the “apparent Kd” value was 10.7 nM under setting [1] and 11 nM under setting [2].
The like results for “GUGGUCUCCGCAGGAUAUGGCUCGGGCACGACACCAGAAGGGCGGACAUGAGGAUCACCCAUGUUCGCGGGUGGGUCCUAAGGA” were, in that order, 6.39 nM and 7.49 nM.
For “AUACAUGAGGAUCACCCAUGUUACAUGGCCUUGAUAGAUCGUAGAAGGAUGUUAUUAUUAAUUUCAUAGGAUAUACUAUUUAGU” the same measures were 95.1 nM and 72.9 nM.
Regarding “GUAGCAUGAUUAGGAUAUUCAGCGAAUAGAUUGACAUGAGGAUCACCCAUGUGGCGAAAGCCGAGGGAGAAGGGAUGAUGCUAC”, the “apparent Kd” value under setting [4] is 47.4 nM.
For “CCCAGGUCAUCUCCCGGGAACAACAUGAGGAUCACCCAUGUCUAGGAUAUCCACCAGUCAAUAAAGGAGAAGGAGACGGUGGUU”, the “apparent Kd” value was found to be 29.3 nM under setting [1] and 31.9 nM under setting [2].
As for “GGGUACAUCGGAGGAUAUCCUGUAAAUACAUGAGGAUCACCCAUGUCGAUGGAGACAUCGGAGAUUGAGAAGGCCGAUGUACCG”, the “apparent Kd” value is, setting by setting: under setting [3], 35 nM; under setting [4], 6.74 nM.
On to “AUGACAGGCAGAGCGCAACGGCGAACAUGAGGAUCACCCAUGUAGGAUAUGCUACACAAAGUGUAGCAGAAGGACAUGCGACGA”, for which the “apparent Kd” value by setting is: under setting [1], 48.3 nM; under setting [2], 206 nM.
For “CGGGAGAGAGGAUAUGGUGGACAUCACAUGAGGAUCACCCAUGUCUCGAGUGCUCCGUCACCAGAAGGCUCCGUUU” the same measures were 109 nM and 78.7 nM.
For “AAUUUACAUGAGGAUCACCCAUGUGAGGAUAUGAUACUAUGUACUUCGGUACAUAGUAUCAGAAGGCAUGUGGG” the same measures were 27.2 nM and 21.4 nM.
For the sequence “UUUUUUGUAGUGAGGAUAUCGUUGUGGAUGUGGAUCGAGAAGGCACAUGAGGAUCACCCAUGUUAGUUGUGGUU”, the “apparent Kd” value worked out at 155 nM under setting [1] and 216 nM under setting [2].
With “GCGUCCCGCAGAGGAUAUGUUGUUCCGCCUACAUGAGGAUCACCCAUGUCAAAGGGCUGAUCCCGACAGAAGGCUGAAGGAUAC”, the “apparent Kd” value was found to be 130 nM under setting [3] and 138 nM under setting [4].
Consider “AGCUGUGGCAGAGGAUAUACCUCAAUAAUCCAUUGCAAAUAGCGAUGGACAUGAGGAUCACCCAUGUAGAAGGCUGUCUCAGCA”, for which the “apparent Kd” value is, setting by setting: under setting [1], 323 nM; under setting [2], 733 nM.
For “CGCACUGAUAGAGGAUAUGUUUUACAUGAGGAUCACCCAUGUGUACAAGGAUCAAUAUAUUAGUAACAGAAGGCUAUUAGUGCG” the same measures were 24.7 nM and 21.5 nM.
For “UAACAGUUAGGAUAUACCAGGGUAUCCUCGCGGCGCCGAAAACAUGAGGAUCACCCAUGUAGAAGGAACCGUUU” the same measures were 65 nM and 19.6 nM.
As to “AUAAAACAUGAGGAUCACCCAUGUGAGGAUAUGCUAAAAUAAAAUAAAAUAAAAUAAUGCAGAAGGCACAAAUA”, the “apparent Kd” value was 59.6 nM under setting [1] and 74.6 nM under setting [2].
With “GGAUCGUAUGUCAGGAUAUGCCACUGGAUACAGUGGUAGAAGGGACAUGAGGAUCACCCAUGUCCUACCGAUCC”, the “apparent Kd” value under setting [1] was found to be 12.5 nM and the “apparent Kd” value under setting [2] came to 14.4 nM.
For “UAAAAUUUACGAGGAUAUCCAAAGGUAGACAUAGGAGAAGGCGUACAUGAGGAUCACCCAUGUACCAAUAAAUGGGUUUCUCAA”, the “apparent Kd” value came to 20.8 nM under setting [1] and 57.8 nM under setting [2].
“UACAUGAGGAUCACCCAUGUUAACAUGGUGUUGUUAUAUCUGAGAAGGGUAAUAUUACAUUAAGUACAGGAUAUCAUUGAUGUU”: the “apparent Kd” value by setting is: under setting [1], 208 nM; under setting [2], 46.3 nM.
In the case of “GGUGCGUUUGUGAGGAUAUGCUGGUCCUUGGAUCAGCAGAAGGCACAUGAGGAUCACCCAUGUGGUGUCGUUCC”, the “apparent Kd” value reads like this: under setting [1], 181 nM; under setting [2], 143 nM.
“UUUAGUUGCGCGCAGGAUAUGUAUUAAUAUACAUGAGGAUCACCCAUGUGAGACCAAAUAGGUCUACAGAAGGGCGAAUCGCGAC”: the “apparent Kd” value by setting is: under setting [3], 446 nM; under setting [4], 47.6 nM.
Take “UUGAGGUCAGGAUAUGCAUGGCGGGACUUGCGUCGUGGCGUGCAGAAGGGACAUGAGGAUCACCCAUGUGGAGU”: the “apparent Kd” value under setting [1] came out at 145 nM and the “apparent Kd” value under setting [2] stood at 236 nM.
With “UAUGGUAAAGUCAGGAUAUACGUACGUCGUUCUAGGUAGAAGGGACAUGAGGAUCACCCAUGUAUGGUAGUGUU”, the “apparent Kd” value reads like this: under setting [1], 90 nM; under setting [2], 88.9 nM.
